This is a sample that favours compounds with a hit; in the whole collection about 1.7% have one here.
CSN deneddyl inh: inhibitors of CSN-mediated cullin deneddylation, primary screen, biochemical, fluorescence polarization, uHTS; inhibition, % at 12.5 µM; actives 0.38% (n = 360,000); Purified CSN, SCF-Nedd8-OG deneddylation; COP9 signalosome complex subunit 5 (Homo sapiens), Q92905;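 active = pattern-corrected inhibition above about 35%, with an unprinted fluorescence ratio check between 0.5 and 1.5, limit read from the data, passing the limit was not always enough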
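Schedule: reaction 90 min, room temperature / Assay system: HEK293T-derived human Csn5 enzyme / Input: Csn5 at 0.24 nM final / Measure: inhibition of Csn5 cleavage, % / Control set: substrate-only high control, full reaction low control / Technique: fluorescence polarization of the substrate / Buffer or medium: Tris/NaCl/DTT buffer, pH 7.5 / Reagent: SCFSkp2-Nedd8OG substrate at 10 nM final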
TPT1 inhibitor: Candida albicans TPT1 enzyme inhibitors, primary screen, biochemical, fluorescence polarization; recombinant caTPT1, FP RNA substrate dephosphorylation; AID 1962, 2009; actives 0.81% (n = 300,000); inhibition, % at 5 µM;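 active = inhibition above the mean of all tested compounds plus 3 SD, set per screening campaign, cut at about 24% in these data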
IDE cell activ: human IDE activators in live cells, primary screen, fluorescence polarization, HEK cells, FAbeta-B substrate; Insulin-degrading enzyme (Homo sapiens), P14735; FAbeta-B cleavage; 0% vehicle, 100% cell-free pure enzyme wells; activation, % at 5.96 µM; actives 0.073% (n = 340,000);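 active = activation above the mean of all tested compounds plus 3 SD, set per screening campaign, cut at about 17% in these data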
HNF4A DNA FP: change in binding of human HNF4A to DNA, primary screen, biochemical, fluorescence polarization, FITC-DNA; Hepatocyte nuclear factor 4-alpha (Homo sapiens), P41235; 1 h; activity change, % at 10 µM; actives 0.3% (n = 360,000); in the data active = activity change above about 30%, passing the limit was not always enough
Rpn11 block: Rpn11 (PSMD14) deubiquitinase inhibitors, primary screen, biochemical, fluorescence polarization, uHTS | 26S proteasome non-ATPase regulatory subunit 14 (Homo sapiens), O00487 | human 26S proteasome, Ub4-pepOG fluorescence polarization; 20S core pre-blocked with epoxomicin | inhibition, % at 20 µM | actives 0.59% (n = 360,000);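 active = inhibition at 20 µM, scaled to each plate's controls, above about 33%, limit read from the data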
IDE inh: human IDE inhibitors in live cells, primary screen, fluorescence polarization, HEK cells, FAbetaB substrate | AID 434962, 2010 | FAbetaB cleavage | inhibition, % at 5.59 µM | Insulin-degrading enzyme (Homo sapiens), P14735 | actives 0.41% (n = 320,000);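 active = percent inhibition above the average of all tested compounds plus 3 SD, set per screening campaign, cut at about 16% in these data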;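 also: IDE supplied by intact live HEK cells; FP after avidin binding of uncleaved biotin substrate so inhibition keeps polarization high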
CSN deneddyl val: Csn5 deneddylation inhibitors, confirmation, biochemical, fluorescence polarization, single concentration, SCF-Nedd8OG substrate; shares compounds with CSN deneddyl inh; Csn5 deneddylation of SCF-Nedd8OG, 90 min; inhibition, % at 16.6 µM; actives 62% (n = 540); in the data active = inhibition above about 50%
MMP-2 counter: MMP-2 protease inhibition counter-screen, confirmation, counter-screen for CSN deneddylation inhibitor project, biochemical, fluorescence, single concentration; shares compounds with CSN deneddyl inh; recombinant MMP-2, FRET substrate fluorescence, 60 min; inhibition, % at 16.6 µM; AID 720655, 2013; actives 33% (n = 540);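 active = corrected plate-normalized z-score of 5 or more, or -5 or less, or inhibition of 15% or more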
Thrombin cntr: blocks bovine thrombin in a CSN deneddylation counter-screen; actives 49% (n = 540); AID 720656; bovine thrombin cleavage of Ub4-pepOG, fluorescence polarization; shares compounds with CSN deneddyl inh; inhibition, % at 16.6 µM;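 active = inhibition at or above a set limit, with a fluorescence interference ratio between 0.5 and a set maximum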
Target sequence (P00735 whole entry, looked up): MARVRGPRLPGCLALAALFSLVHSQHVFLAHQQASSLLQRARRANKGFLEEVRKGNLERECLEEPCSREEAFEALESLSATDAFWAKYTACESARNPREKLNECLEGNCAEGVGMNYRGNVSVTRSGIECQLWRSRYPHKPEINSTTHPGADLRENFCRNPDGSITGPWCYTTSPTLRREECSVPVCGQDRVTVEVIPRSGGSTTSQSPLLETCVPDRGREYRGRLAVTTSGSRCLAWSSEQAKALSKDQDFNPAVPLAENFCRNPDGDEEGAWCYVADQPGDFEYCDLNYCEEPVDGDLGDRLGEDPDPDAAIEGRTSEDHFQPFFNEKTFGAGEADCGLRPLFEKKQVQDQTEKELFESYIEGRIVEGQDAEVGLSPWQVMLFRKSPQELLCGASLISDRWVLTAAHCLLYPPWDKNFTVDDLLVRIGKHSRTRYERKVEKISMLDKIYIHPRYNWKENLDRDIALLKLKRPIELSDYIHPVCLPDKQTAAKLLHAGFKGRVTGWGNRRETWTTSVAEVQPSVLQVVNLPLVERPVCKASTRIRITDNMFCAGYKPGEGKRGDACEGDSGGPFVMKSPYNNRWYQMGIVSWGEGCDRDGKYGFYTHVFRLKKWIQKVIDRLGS
Hits are given with their value; i = inactive; nt = not tested or not shown; ! = a repeat was not active.

SMILES	CSN deneddyl inh	TPT1 inhibitor	IDE cell activ	HNF4A DNA FP	Rpn11 block	IDE inh	CSN deneddyl val	MMP-2 counter	Thrombin cntr
CSc1nc(-c2ccc(Cl)cc2)c(C#N)c(=O)n1C	i	i	i	i	i	i	nt	nt	nt
COc1cccc(NC(=O)CN(C)CC(=O)NC(C)c2ccccc2)c1 (stereo not given)	i	i	i	i	i	i	nt	nt	nt
COc1ccc(OC)c(N2C(=O)[C@@H]3C(c4ccccc4Cl)=NO[C@@H]3C2=O)c1	40	i	i	i	i	i	69	i	i
COc1ccccc1Cc1c(-c2ccc(C#N)cc2)nc2c(C)cc(Br)cn12	i	nt	nt	i	i	nt	nt	nt	nt
CC(=O)Nc1cccc(Nc2cnccn2)c1	i	nt	nt	i	i	nt	nt	nt	nt
O=C(c1ccco1)N1CCC2CC1c1c(Cl)cccc12 (stereo not given)	i	nt	nt	i	i	nt	nt	nt	nt
O=C(N/N=C/c1cc(Br)c(Br)o1)c1ccc2c(c1)OCCO2	40	i	i	i	i	i	66	i	i
CC(C)(C)[C@H](N)C(=O)N[C@H]1CCC2C3CC=C4C[C@@H](O)CC[C@]4(C)C3CC[C@@]21C (stereo not given in full)	49	nt	i	i	i	i	i	i	16
Cc1ccc(-n2cccc2/C=C2\C(=N)N3N=C(c4ccco4)SC3=NC2=O)cc1	61	i	i	i	nt	i	i	19	i
O=C(O)CCCN1C(=O)/C(=C\c2ccco2)SC1=S	42	nt	i	i	i	nt	94	30	i
CCn1c(SCC(=O)Nc2sc3c(c2C#N)CCCC3)nnc1-c1ccncc1	i	i	i	i	i	i	nt	nt	nt
Cc1ccc(NC(=O)CN2C(=O)S/C(=C/c3ccc(-c4cc(C(=O)O)ccc4C)o3)C2=O)cc1C	64	i	i	i	i	i	76	18	i
O=C1/C(=C/c2ccc(O)c(O)c2)SC(=S)N1Nc1ccccc1	54	nt	i	i	nt	nt	i	18	54
CC(=O)NN1C(=O)/C(=C\c2ccc(Cl)cc2)SC1=S	i	i	i	i	i	i	nt	nt	nt
COc1cc(NCCCCCCN)c2ncccc2c1OC	86	nt	i	i	i	nt	nt	i	i
COCCN1C(=O)CN(S(C)(=O)=O)CC1(C)C(=O)Nc1ccc2c(c1)OCCO2 (stereo not given)	i	nt	nt	i	nt	nt	nt	nt	nt
COc1ccc(C2=Nc3ccccc3N(C(=O)c3cc(Cl)cc(Cl)c3)C2C(=O)NCc2ccccc2)cc1 (stereo not given)	i	nt	nt	i	nt	nt	nt	nt	nt
CCCCn1c(NC(=O)c2ccccc2Cl)c(C#N)c2nc3ccccc3nc21	59	i	i	64	i	i	98	i	i
O=C(O)c1ccc(-n2cccc2/C=C2/NC(=O)N(c3ccccc3)C2=O)cc1	36	i	i	i	i	i	71	20	i
O=c1[nH]c(Nc2ccc(F)cc2)cc2ccccc12	35	i	i	i	i	i	73	i	i
O=C(NCCc1c[nH]c2ccccc12)c1[nH]c(C(F)(F)F)nc1-c1ccccc1	i	nt	nt	i	i	nt	nt	nt	nt
O=C1C2C(C(=O)N1/N=C/c1cc([N+](=O)[O-])c(O)cc1O)C1C=CC2C12CC2 (stereo not given)	36	i	i	i	i	i	i	17	i
COC(=O)[C@@]12C[C@@H](CC(=O)NCc3ccc(OC)c(OC)c3)C(=O)N(Cc3ccco3)C1=CCC(C)(C)C2	i	nt	nt	i	nt	nt	nt	nt	nt
N#CC(C#N)=C(N)/C(C#N)=C/c1cc(O)c(O)c(O)c1	122	i	i	i	nt	i	i	i	57
O=[N+]([O-])c1ccc(/C=C/C2=NN(c3ccccc3)C(c3ccco3)C2)o1 (stereo not given)	62	nt	i	i	nt	nt	i	i	21
SMILES	CSN deneddyl inh	TPT1 inhibitor	IDE cell activ	HNF4A DNA FP	Rpn11 block	IDE inh	CSN deneddyl val	MMP-2 counter	Thrombin cntr
O=C1C(=O)c2cccnc2-c2ncccc21	59	nt	nt	i	i	nt	i	i	i
CCCCCCCCCCCCCCCC(O)C(N)CO (stereo not given)	53	i	i	47	i	i	i	i	i
CCN(CC)c1ccc(C=Nc2ccc(N(C)C)cc2)c(O)c1	42	i	i	i	nt	i	128	i	37
O=C(C=Cc1ccc2c(c1)OCO2)c1ccccc1	i	nt	i	i	i	nt	nt	nt	nt
COc1ccc(S(=O)(=O)Nc2cccc3c2O[C@H](CN(C)C(=O)Nc2ccc4c(c2)OCO4)[C@@H](C)CN([C@H](C)CO)C3=O)cc1	i	nt	i	i	i	i	nt	nt	nt
Cc1cc(=O)oc2c(C)c(OC(C)C(=O)NCCN3CCOCC3)ccc12 (stereo not given)	i	i	i	i	i	i	nt	nt	nt
CCC(C)C(CO)NCCCn1cnc2c(OCc3ccccc3)ncnc21 (stereo not given)	i	nt	nt	i	i	nt	nt	nt	nt
COc1ccc(C(=O)/C=C/c2cn(CN3CCN(C)CC3)c3ccccc23)cc1	i	i	i	i	i	i	nt	nt	nt
Cc1ccc(S(=O)(=O)Cc2ccc(C(=O)O)o2)cc1	35	i	i	i	i	i	64	22	i
Cc1ccc(S(=O)c2ccc([N+](=O)[O-])c3nonc23)cc1 (stereo not given)	42	nt	nt	i	i	nt	83	-50	i
O=C1/C(=C/c2cccs2)CCC/C1=C\c1cccs1	43	i	i	i	i	i	92	i	i
CCCCC(NC(=O)Cc1c(C)c2cc3c(C)c(C)oc3c(C)c2oc1=O)C(=O)O (stereo not given)	i	i	i	i	i	i	nt	nt	nt
O=C(Nc1cccc(-c2cnc3ccccc3n2)c1)c1cccc(NC(=O)c2ccco2)c1	41	i	i	i	74	i	nt	i	17
O=C(O)CN1C(=O)/C(=C/c2ccc(SCc3ccccc3)o2)SC1=S	87	nt	i	i	nt	nt	88	i	96
CCC(CC)NC(=O)CN1CCN(S(=O)(=O)c2ccc(Br)s2)CC1	i	nt	i	i	i	nt	nt	nt	nt
COc1cc(C(=O)NCCSc2ccc(Cl)cc2)cc(OC)c1OC	i	i	i	i	i	i	nt	nt	nt
O=C(Nc1nc(-c2ccco2)c(-c2ccco2)s1)c1ccc(F)cc1F	45	nt	i	i	i	nt	103	i	i

Screening results from PubChem.
